A short description of data set [1]: Lipophilicity (Rm). The data set is classed as physicochemical.
For data set [2], the system named is HCT-8. The data set is described as follows: Ability to inhibit the growth of human colon tumor HCT-8 cells in vitro. It counts as functional, cell-based. Put shortly:
(§1)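 Cultured leukemia L1210 or human colon tumor HCT-8 cells were exposed to drug for 40 h.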

Data set [3] deals with L1210. Kind of data set: Ability to inhibit the growth of leukemia L1210 cells in vitro. It counts as functional, cell-based. The settings on record: Mus musculus. Put shortly: as §1
In data set [4] the test system is Lewis lung carcinoma cell line. Kind of data set: Percent increase in life span, of the drug-treated tumor-bearing animals vs nontreated tumor-bearing controls with LL (Lewis lung carcinoma model) cells. The data set is classed as functional, Mus musculus. Put shortly: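 Groups of 6. Optimal dose is in mg/kg per day. ILSmax is the % lifespan increase over untreated tumor-bearing controls at the optimal dose; above 40% counted significant. Cures are 60-day survivors.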

The subject of data set [5] is Lewis lung carcinoma cell line. Kind of data set: Optimal dose to inhibit the LL (Lewis lung carcinoma model) cells in vivo after intraperitoneal administration. It counts as functional, Mus musculus. The arrangement: unit: mg/kg/day. In short, it runs like this: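 Mice were inoculated iv with 10^6 Lewis lung carcinoma cells. OD is the optimal dose in mg/kg per day. Lifespan increase above 40% is significant, and long-term survival was scored at 60 days.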

Data set [6] deals with P388/ADR. Kind of data set: Percent increase in life span, of the drug-treated tumor-bearing animals vs nontreated tumor-bearing controls with P388/ADR cells. It counts as functional, Mus musculus. In short, it runs like this:
(§2)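 Groups of 6. Optimal dose is in mg/kg per day. ILSmax is the % lifespan increase over untreated tumor-bearing controls at the optimal dose; above 20% counted significant. Cures are 50-day survivors.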

Data set [7] has as its system P388/ADR. Kind of data set: Optimal dose required to inhibit the P388/ADR cells in vivo after intraperitoneal administration. The arrangement: unit: mg/kg/day. It counts as functional, Mus musculus.
Data set [8] has as its system P388. The data set is described as follows: Optimal dose required to inhibit the P388 intraperitoneal administration. The arrangement: unit: mg/kg/day. The data set is classed as functional, Mus musculus.
Data set [9] relates to P388. The data set is described as follows: Percent increase in life span of the drug-treated tumor-bearing animals vs nontreated tumor-bearing controls with P388 leukemia cells. It counts as functional, Mus musculus. In short, it runs like this:
as §2

Data set [10] deals with poly[d(A-T)]. The data set is described as follows: Binding constant for poly[d(A-T)] by ethidium bromide displacement.
The species named for data set [11] is Mus musculus. Kind of data set: Percent increase in life span of the drug treated tumor bearing animals vs nontreated tumor bearing controls was determined against P388/ADR cells;NA= not active. It counts as functional, organism-based. In short, it runs like this: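 Mice were inoculated ip with 10^6 P388 or ADR/P388 cells. OD is the optimal dose in mg/kg per day. ILSmax is the % lifespan increase over untreated tumor-bearing controls at the OD; above 20% is significant. Long-term survival was scored at 50 days.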

The record followed here is ChEMBL document CHEMBL1123886 (J Med Chem, 1987).

By IC50 is commonly meant the concentration that inhibits the measured activity by half.

Activity calls are given as the source filed them. No cut-off for these calls is given here.

For `CNc1cc(NC(=O)OC)ccc1Nc1c2ccccc2nc2cc(Cl)ccc12`, the Rm in data set [1] was 0.73. The IC50 was determined as 0.55 µM in data set [2] and 0.174 µM in data set [3]. Moreover, the ILS max in data set [4] is 92; in data set [6], 35; in data set [9] it was 104. For the same compound, the OD turned out to be 45 in [5], 65 in data set [7] and 65 in [8]. In [10], the Log K came to 6.13.
In data set [1], `CNc1cc(NC(=O)OC)ccc1Nc1c2ccc(Cl)cc2nc2c(C)cccc12` returned a Rm of 0.67. For the same compound, the IC50 in [2] turned out to be 0.33 µM; in data set [3], 0.185 µM. Moreover, the values for the ILS max in [4], in [6] and in [9] were 143, 79 and 173, respectively. Moreover, the OD in [5], in data set [7] and in [8] was 45 each time. For the same compound, the Log K in data set [10] was found to be 7.52.
Compound `CNc1cc(NC(=O)OC)ccc1Nc1c2ccc(Br)cc2nc2c(OC)cccc12` gave a Rm in [1] of 0.55. Also, the IC50 in [3] was found to be 0.36 µM. For the same compound, the results for the ILS max in [4], in data set [6] and in data set [9] were 31, 20 and 98, respectively. The OD in data set [5] is 100; in data set [7], 65; in [8], 65. In data set [10], the Log K was 6.43.
Consider `CNc1cc(NC(=O)OC)ccc1Nc1c2ccccc2nc2cc(F)ccc12`, for which the Rm in data set [1] was found to be 0.63. Further, the IC50 worked out at 0.42 µM in data set [2] and 0.2 µM in data set [3]. Moreover, the figures for the ILS max in data set [4], in [6] and in data set [9] were 83, 21 and 110, respectively. For the same compound, the values for the OD in data set [5], in data set [7] and in data set [8] were 100, 100 and 65, respectively. In data set [10], this compound had a Log K of 5.77.
As for `CNC(=O)c1cccc2c(Nc3ccc(NC(=O)OC)cc3NC)c3cccc(OC)c3nc12`, the Rm in data set [1] is 0.45. Moreover, 1.75 µM corresponded to half-maximal inhibition in [3] (IC50). For the same compound, the ILS max came out at 47 in data set [4], 31 in data set [6] and 92 in data set [9]. Moreover, the OD in [5] was found to be 65; in [7] it was 45; in data set [8], 65. Besides, in data set [10], the Log K worked out at 6.95.
Compound `CNC(=O)c1cccc2c(Nc3ccc(NC(=O)OC)cc3NC)c3ccccc3nc12` displayed a Rm in data set [1] of 0.43. Further, the IC50 stood at 2.75 µM in [2] and 0.84 µM in data set [3]. The ILS max in [4] came out at 58; in [9], 60. Besides, the OD in [5], in data set [7] and in [8] was 65 throughout. Also, the Log K in data set [10] came to 6.48.
For the compound `CNc1cc(NC(=O)OC)ccc1Nc1c2ccc(C)cc2nc2c(OC)cccc12`, in data set [1], the Rm amounted to 0.61. The same compound had an IC50 in [3] of 0.011 µM. Moreover, the ILS max in data set [4] is listed as 107; in data set [6], 57; in data set [9], 128. The OD is listed as 65 in [5], 45 in data set [7] and 45 in data set [8]. In addition, the Log K in data set [10] worked out at 7.34.
Take `CNc1cc(NC(=O)OC)ccc1Nc1c2ccc(Cl)cc2nc2c(OC)cccc12`: the Rm in data set [1] is on record as 0.54. In addition, the values for the IC50 in [2] and in data set [3] were 1.1 µM and 0.66 µM, respectively. For the same compound, the ILS max in data set [4] was found to be 133; in data set [6], 73; in data set [9] it was 177. The values for the OD in [5], in [7] and in data set [8] were 65, 100 and 100, respectively. The Log K in data set [10] worked out at 6.93.
As to `CNc1cc(NC(=O)OC)ccc1Nc1c2ccccc2nc2c(F)cccc12`, the Rm in data set [1] turned out to be 0.37. The results for the IC50 in data set [2] and in data set [3] were 2.8 µM and 1.4 µM, respectively. Besides, the results for the ILS max in data set [4], in [6] and in [9] were 77, 43 and 103, respectively. In addition, the OD came out at 65 in data set [5], 100 in data set [7] and 65 in [8]. Moreover, the Log K in data set [10] came out at 5.82.
`CNc1cc(NC(=O)OC)ccc1Nc1c2ccc(C)cc2nc2c(C)cccc12` yielded a Rm in data set [1] of 0.51. Further, the figures for the IC50 in [2] and in data set [3] were 0.08 µM and 0.044 µM, respectively. Moreover, the ILS max in [4] worked out at 171; in data set [6], 33; in data set [9], 181. Besides, the values for the OD in data set [5], in data set [7] and in data set [8] were 20, 13.3 and 20, respectively. The same compound had a Log K in [10] of 6.95.
Consider `COc1cc(NS(C)(=O)=O)ccc1Nc1c2ccccc2nc2ccccc12` [AMSACRINE], for which, in data set [1], the Rm came out at 0.18. In [11], the ILS max entry was “inactive”.
Regarding `CNc1cc(NC(=O)OC)ccc1Nc1c2ccccc2nc2cc(Br)ccc12`, the Rm in data set [1] is given as 0.7. Besides, the IC50 in data set [2] amounted to 0.8 µM; in data set [3], 0.341 µM. Also, the ILS max in [4] is given as 86; in data set [6], 29; in data set [9], 101. Moreover, the OD in [5], in [7] and in data set [8] was 45 in each case. The compound further yielded a Log K in data set [10] of 6.87.
Compound `CNc1cc(NC(=O)OC)ccc1Nc1c2ccccc2nc2cc(OC)ccc12` came in with a Rm in data set [1] of 0.45. In addition, the IC50 in data set [2] was found to be 0.33 µM; in data set [3], 0.17 µM. Moreover, the ILS max in [4] turned out to be 85; in data set [6] it was 89; in [9], 108. The OD in [5] was found to be 45; in data set [7], 65; in [8], 45. Moreover, the Log K in [10] came to 6.74.
In [1], `CNc1cc(NC(=O)OC)ccc1Nc1c2ccccc2nc2c(OC)cccc12` displayed a Rm of 0.41. The IC50 was 0.63 µM in [2] and 0.54 µM in data set [3]. The ILS max in data set [4] was 167; in data set [6], 35; in data set [9], 98. Moreover, the OD in [5], in [7] and in data set [8] was 30 throughout. In addition, the Log K in [10] is 6.57.
In data set [1], `CNc1cc(NC(=O)OC)ccc1Nc1c2ccccc2nc2c(C(N)=O)cccc12` showed a Rm of 0.06. The concentration for half-maximal inhibition (IC50) in data set [2] was 3.6 µM; in data set [3], 1.6 µM. Moreover, the figures for the OD in data set [5], in data set [7] and in data set [8] were 65, 100 and 100, respectively. Moreover, the ILS max in [9] was found to be 32. Further, in data set [10], the Log K came out at 6.
`CNc1cc(NS(C)(=O)=O)ccc1Nc1c2ccccc2nc2ccccc12` registered a Rm in [1] of 0.17. For the same compound, the ILS max entry in data set [11] was “inactive”. The OD in data set [7] was found to be 13.3.
`CNc1cc(NC(=O)OC)ccc1Nc1c2ccccc2nc2c(C)cccc12` showed a Rm in [1] of 0.56. Besides, the IC50 in [2] is 0.19 µM; in data set [3], 0.101 µM. For the same compound, the figures for the ILS max in [4], in data set [6] and in data set [9] were 122, 43 and 114, respectively. Further, the figures for the OD in data set [5], in data set [7] and in data set [8] were 20, 20 and 13.3, respectively. In addition, the Log K in [10] was determined as 6.74.
In [1], `CN(C)c1cc(NS(C)(=O)=O)ccc1Nc1c2ccccc2nc2ccccc12` showed a Rm of 0.41. For the same compound, the ILS max in data set [6] is reported as 41. In addition, the OD in data set [7] is on record as 100; in data set [8], 166.
On to `CNC(=O)c1cccc2c(Nc3ccc(NC(=O)OC)cc3NC)c3cccc(C)c3nc12`, for which the Rm in data set [1] stood at 0.5. Further, the results for the IC50 in [2] and in [3] were 1.85 µM and 1.2 µM, respectively. Further, the ILS max in [4] stood at 84; in data set [6], 35; in data set [9], 99. Moreover, the results for the OD in [5], in [7] and in data set [8] were 30, 30 and 20, respectively. Further, the Log K in data set [10] is 7.12.
The compound `CNc1cc(NC(=O)OC)ccc1Nc1c2ccc(F)cc2nc2c(C)cccc12` gave a Rm in data set [1] of 0.52. Further, the IC50 was 0.61 µM in [2] and 0.52 µM in data set [3]. The ILS max in data set [4] stood at 126; in data set [6], 47; in data set [9], 43. In addition, the OD is listed as 45 in data set [5], 65 in data set [7] and 65 in data set [8]. This compound also showed a Log K in data set [10] of 7.37.
`CNc1cc(NC(=O)OC)ccc1Nc1c2ccc(Br)cc2nc2c(C)cccc12` displayed a Rm in data set [1] of 0.69. The results for the IC50 in data set [2] and in [3] were 0.23 µM and 0.18 µM, respectively. In addition, the ILS max in data set [4] was determined as 82; in data set [6] it was 42; in [9], 286. Moreover, the OD in data set [5] is 30; in data set [7], 45; in data set [8] it was 45. Further, the Log K in [10] stood at 7.52.
